Assay outcomes from PubChem.
Only some compounds are listed: those with a hit (about 3.8% of all), similar ones and a draw of the others.
hERG protect: shields human hERG channel from block by proarrhythmic agents; Q12809; CHO-hERG, FluxOR thallium flux, dofetilide IC70 present; activation (rescue from dofetilide block), less the hit threshold, % at 10 µM; 0.51% of 310,000 active; AID 1511;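 active = activation above the mean of controls blocked by dofetilide plus 5 SD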;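 note: thallium influx through hERG after potassium depolarization seen as dye fluorescence rise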
Kir21 inh: blocks the mouse Kir2.1 inward-rectifier potassium channel; P35561; HEK293-Kir2.1, FluxOR thallium flux fluorescence; hits give low values; B-score at 10 µM; 0.85% of 310,000 active; AID 1672;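 active = fluorescence ratio B-score at or below minus 3 SD of library scores, with starting-brightness B-score within 2 SD, cut at about -4.2 in these data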;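 note: channel flux triggered by added potassium and thallium sulfate stimulus; B-score of peak minus minimum fluorescence over baseline after thallium stimulus; more negative B-score means stronger Kir2.1 block with less thallium influx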
KCNK3 inh: human KCNK3 channel inhibition, primary screen | CHO-KCNK3 thallium flux, FluxOR fluorescence; hits give low values | B-score at 10 µM | 0.84% of 340,000 active;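 active = B-score under library mean minus 4 SD, starting fluorescence ratio at most library mean plus 5 SD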;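 note: more negative B-score means stronger inhibition of thallium flux through KCNK3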
KCNK9 inh: inhibitors of human KCNK9 two-pore domain potassium channel; B-score at 10 µM; HEK293 KCNK9, FluxOR thallium flux fluorescence; hits give low values; 1.2% of 310,000 active; Q9NPC2;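 active = ratio B-score over 3 SD below the library mean, with starting fluorescence within 5 SD of its mean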;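 note: negative B-score means less thallium flux so channel inhibition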
KCNQ1 act: potentiates or activates the human KCNQ1 potassium channel; CHO-K1 KCNQ1, thallium flux FluxOR fluorescence; hits give high values; B-score at 10 µM; 0.35% of 310,000 active;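 active = fluorescence ratio B-score, a plate-corrected score, at least three library SD, with initial intensity B-score within 5 SD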
Target sequence (P51787 whole entry, looked up): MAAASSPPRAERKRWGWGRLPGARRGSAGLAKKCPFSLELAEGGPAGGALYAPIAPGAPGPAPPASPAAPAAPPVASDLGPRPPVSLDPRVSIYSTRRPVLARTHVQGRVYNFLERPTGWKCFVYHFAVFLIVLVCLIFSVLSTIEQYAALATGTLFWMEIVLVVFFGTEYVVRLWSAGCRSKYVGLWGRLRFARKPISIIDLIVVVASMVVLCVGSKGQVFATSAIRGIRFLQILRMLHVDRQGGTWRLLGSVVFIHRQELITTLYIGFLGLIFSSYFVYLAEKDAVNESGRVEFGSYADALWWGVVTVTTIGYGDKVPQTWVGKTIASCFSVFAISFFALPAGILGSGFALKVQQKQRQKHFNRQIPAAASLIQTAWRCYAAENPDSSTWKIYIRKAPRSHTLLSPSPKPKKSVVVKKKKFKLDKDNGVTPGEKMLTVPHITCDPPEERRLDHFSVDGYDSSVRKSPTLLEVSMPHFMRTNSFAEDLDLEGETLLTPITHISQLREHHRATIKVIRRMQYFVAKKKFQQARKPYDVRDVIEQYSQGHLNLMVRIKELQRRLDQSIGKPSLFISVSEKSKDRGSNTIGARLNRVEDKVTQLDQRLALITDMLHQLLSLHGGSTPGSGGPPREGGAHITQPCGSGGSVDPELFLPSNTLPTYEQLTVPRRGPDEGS
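Assay system: CHO-K1 cells stably expressing KCNQ1. Medium: assay buffer for compound exposure, DMSO matched across wells. Timing: 37 °C overnight plating, 90-min dark dye load, 20-min compound pretreatment. Signal: kinetic FluxOR fluorescence, 10 s baseline plus 110 s post-stimulus.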
KCNQ1 block: blocks the human KCNQ1 potassium channel | 1.3% of 310,000 active | AID 2642 | P51787 | CHO-K1 KCNQ1, FluxOR thallium flux fluorescence; hits give high values | B-score at 10 µM;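 active = compounds whose thallium flux B-score, printed positive for inhibition, exceeds three library SD while starting fluorescence stays within three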;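 note: channel opened by potassium depolarization with thallium stimulus after 20 min compound exposure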
KCNK9 block conf: confirmation of human KCNK9 potassium channel inhibitors | shares compounds with KCNK9 inh | HEK293 KCNK9 cells, FluxOR thallium flux fluorescence | inhibition, % at 10 µM | 43% of 4,900 active;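 active = thallium signal inhibited by more than 5 SD of the compound-free buffer control wells, on both duplicate plates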;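 note: 0% = assay buffer control wells without compound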
Kir2-1 spec: tests whether KCNK9 modulators also affect mouse Kir2.1; shares compounds with KCNK9 inh; inhibition, % at 10 µM; Kir2.1 cells, FluxOR thallium flux fluorescence; 4% of 4,900 active;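 active = thallium signal drop more than 5 SD beyond the mean of the no-compound control wells, seen in both duplicate plates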;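 note: signal is fluorescence rise after thallium addition divided by baseline fluorescence; plate controls were assay buffer only for no effect and full block by chlorpromazine control for full effect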
HEK293 Tl ctr: non-induced cell nonspecific activity of KCNK9 modulators; shares compounds with KCNK9 inh; non-induced KCNK9-HEK293, FluxOR thallium flux; inhibition, % at 10 µM; 40% of 4,900 active; AID 492997;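 active = thallium signal drop beyond 5 SD of the untreated control mean, on both duplicate plates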;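 note: plate controls were buffer only IC0 wells for no effect and SID17386958 at its maximal inhibitory level for full effect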
KCNK3 confirm: human KCNK3 channel inhibition, confirmation assay; shares compounds with KCNK3 inh; CHO-KCNK3 thallium flux, FluxOR fluorescence; 0% buffer, 100% carvedilol maximal block; ratio percent of control, % at 10 µM; 99% of 2,400 active; AID 651638;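 active = ratio percent of control, averaged over triplicates, above buffer control mean plus 5 SD, cut at about 64% in these data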;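 note: ratio is the fluorescence rise from min to max over baseline after thallium stimulus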
KCNK3 noninduced: counter-screen for KCNK3 inhibitors: effect in non-induced cells; shares compounds with KCNK3 inh; thallium flux ratio (lower = more inhibition) at 10 µM; 40% of 2,400 active; non-induced KCNK3 parental cells, FluxOR thallium flux; hits give low values; AID 651747;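 active = thallium flux ratio, averaged over three wells, more than 5 SD below the buffer control mean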;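 note: host cells are CHO cells without KCNK3 induction; ratio is peak minus trough fluorescence over baseline then normalized to buffer controls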
Starred values were filed as active, the others as inactive; i = inactive; · = no result given.

SMILES	hERG protect	Kir21 inh	KCNK3 inh	KCNK9 inh	KCNQ1 act	KCNQ1 block	KCNK9 block conf	Kir2-1 spec	HEK293 Tl ctr	KCNK3 confirm	KCNK3 noninduced
CCOc1ccccc1NC(=O)C(Sc1ccccc1)c1ccccc1 (centres undefined)	-16	2.8	-8.7*	-8.4*	i	i	i	i	40%*	95*	0.15*
CCCSc1nsc(NC(=O)C(c2ccccc2)c2ccccc2)n1	-6	-0.01	-9*	-8.8*	i	6*	55%*	i	42%*	132*	0.12*
Cc1cc(NC(=O)CSCC(=O)N(C)Cc2c(F)cccc2Cl)no1	-6	-0.01	i	i	i	i	·	·	·	·	·
CCCCCCCCCCOC(=O)Cn1c(COc2cccc(C)c2)[n+](C)c2ccccc21	-13	-13*	-10*	-14*	i	i	64%*	64%*	i	100*	i
O=S(=O)(c1ccc(N2CCC(c3ccc(Cl)cc3)=N2)cc1)N(CCO)CCO	-10	0.44	i	i	i	i	·	·	·	·	·
O=C(c1ccco1)N(CCC(c1ccccc1)c1ccco1)Cc1ccc(F)cc1 (centres undefined)	-19	-4.4*	-11*	-14*	i	i	66%*	40%*	31%*	95*	0.15*
COc1ccc(-c2nc(C(=O)NCC3CCCO3)cc3c2[nH]c2ccccc23)cc1 (centres undefined)	-9	1.5	i	i	i	i	·	·	·	·	·
CN(Cc1ccccn1)Cc1nc(Cc2ccccc2Cl)no1	-4	-0.54	i	i	i	i	·	·	·	·	·
COC(=O)c1ccsc1NC(=O)CN1CCN(c2ccc(F)cc2)CC1	-8	-0.27	i	-11*	i	i	i	i	28%*	105*	i
CC1(C)Oc2ccc3ccc(=O)oc3c2/C(=C/Nc2ccccc2)C1=O	-11	0.06	-11*	-12*	i	i	56%*	i	i	110*	i
COC(=O)c1ccccc1SC(CC(=O)c1ccccc1)c1ccc(F)cc1 (centres undefined)	-13	0.71	i	-13*	i	i	49%*	i	56%*	114*	i
O=C(Nc1cccc(NC(=O)c2ccccc2Cl)c1)c1cccs1	-2	-0.28	i	-13*	i	i	57%*	i	28%*	112*	i
CC(=O)Nc1cccc(-c2cc(-c3c(Cl)cccc3Cl)no2)c1	-9	-0.08	-15*	-11*	i	i	54%*	i	39%*	109*	0.15*
O=C(COC(=O)c1nc(Cl)ccc1Cl)Nc1ncc(Cl)cc1Cl	-9	0.64	i	i	i	i	·	·	·	·	·
COc1cc(SC)ccc1C(=O)NCC1CCCCC1	-2	-0.27	i	i	i	i	·	·	·	·	·
COc1ccc(/C=N/Nc2cc(C)nc3ccc(OC)cc23)c(OC)c1	-24	-3.2	-14*	-16*	i	14*	i	i	38%*	151*	0.11*
O=C(c1ccccc1)c1cccc(NC(=O)c2ccc(Br)o2)c1	-6	0.43	-9.7*	-9.2*	i	i	i	i	i	106*	i
CCN(C(=O)CN1C(=O)COc2ccc(S(=O)(=O)N3CCCCCC3)cc21)c1cccc(C)c1	-11	-0.73	-8.8*	-12*	i	i	44%*	i	24%*	120*	i
Cn1cc(C(F)(F)F)nc1-c1ccc(OCC(O)CNCCOc2ccc(O)c(C(N)=O)c2)cc1 (centres undefined)	-7	1.3	i	i	i	i	·	·	·	·	·
COc1ccc(-c2nnc(SCc3ccccn3)n2C)cc1	-9	0.04	i	i	i	i	·	·	·	·	·
CC(C)(C)c1cc(OC(=O)c2ccccc2F)ccc1O	-4	-2.2	i	-10*	i	i	34%*	i	39%*	100*	i
COc1ccc(O)c(/C=N/Nc2nc(C)cc(-c3ccccc3)n2)c1	-13	0.4	-10*	-15*	i	i	51%*	i	23%*	120*	0.14*
CCN(C(=S)NCc1ccccc1)c1cccc2ccccc12	-11	-2	-13*	-18*	i	i	64%*	i	46%*	101*	i
COc1ccc(OC)c(/C=N/N2CCN(c3ccc(Cl)cc3)CC2)c1	-4	0.78	i	i	i	i	·	·	·	·	·
Oc1ccccc1Cn1c(-c2ccccc2O)nc2ccccc21	-11	0.63	i	i	i	i	·	·	·	·	·
SMILES	hERG protect	Kir21 inh	KCNK3 inh	KCNK9 inh	KCNQ1 act	KCNQ1 block	KCNK9 block conf	Kir2-1 spec	HEK293 Tl ctr	KCNK3 confirm	KCNK3 noninduced
COC(=O)c1ccc(CSc2nc(-c3ccco3)cc(C(F)(F)F)n2)o1	-9	0.76	i	-11*	i	i	38%*	i	45%*	115*	0.15*
Cc1oc(-c2cccs2)nc1CN1CCC(CO)(CCOc2ccccc2)CC1	-21	-2.9	i	i	i	i	·	·	·	·	·
CCOCCCNC(=S)NCCCNc1nc2ccc(C)cc2cc1C#N	-14	0.14	·	i	i	i	·	·	·	·	·
S=C(Nc1ccccc1)N1CCOCCOCCN(C(=S)Nc2ccccc2)CCOCCOCC1	-5	0.67	-9.1*	-11*	i	i	28%*	i	i	96*	0.13*
COc1ccc(NC2CCCN(C(=O)CCc3cn[nH]c3)C2)cc1 (centres undefined)	-7	-0.18	i	i	i	i	·	·	·	·	·
CCOC(=O)C1=NN(c2ccccc2)C2=NC(C)=C(C(=O)OC)C(c3cccs3)N12 (centres undefined)	-10	0.75	i	i	i	i	·	·	·	·	·
CCOc1ccc(C(=O)OCCN(CC)CC)cc1	-11	0.05	i	i	i	i	·	·	·	·	·
Cc1cc(NC(=O)c2cccc(COc3ccc(Br)cc3)c2)no1	-9	0.94	-8.9*	-11*	i	i	i	i	i	65*	i
CC(=O)n1cc([C@H]2C=C(C(=O)NCc3ccccc3)O[C@@H](OCCCCO)C2)c2ccccc21	-13	-0.36	i	i	i	i	i	i	i	·	·
